Values after ≈ are worked out from the molar mass of the structure shown.
Experiments:
[1] = target: Mitogen-activated protein kinase 14 (Homo sapiens, UniProt Q16539); experiment: Inhibition of p38alpha at 30 uM by microfluidic mobility shift assay
In short: (§1)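 Single-concentration screen, singlicate, 30 uM final (diluted from 1 mM DMSO solutions), fluorescently tagged peptide substrate appropriate to each kinase, ATP at apparent Km for each protein. Phosphorylated and unphosphorylated peptides separated electrophoretically; conversion is the phosphorylated peak area over the sum of both peaks. No-inhibitor and no-ATP controls; H89 reference on each plate.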

[2] = target: T1, Tyrosine-protein kinase ABL1 (Homo sapiens, UniProt P00519); experiment: Inhibition of ABL at 30 uM by microfluidic mobility shift assay; in short: as §1
T1 sequence (P00519 whole entry): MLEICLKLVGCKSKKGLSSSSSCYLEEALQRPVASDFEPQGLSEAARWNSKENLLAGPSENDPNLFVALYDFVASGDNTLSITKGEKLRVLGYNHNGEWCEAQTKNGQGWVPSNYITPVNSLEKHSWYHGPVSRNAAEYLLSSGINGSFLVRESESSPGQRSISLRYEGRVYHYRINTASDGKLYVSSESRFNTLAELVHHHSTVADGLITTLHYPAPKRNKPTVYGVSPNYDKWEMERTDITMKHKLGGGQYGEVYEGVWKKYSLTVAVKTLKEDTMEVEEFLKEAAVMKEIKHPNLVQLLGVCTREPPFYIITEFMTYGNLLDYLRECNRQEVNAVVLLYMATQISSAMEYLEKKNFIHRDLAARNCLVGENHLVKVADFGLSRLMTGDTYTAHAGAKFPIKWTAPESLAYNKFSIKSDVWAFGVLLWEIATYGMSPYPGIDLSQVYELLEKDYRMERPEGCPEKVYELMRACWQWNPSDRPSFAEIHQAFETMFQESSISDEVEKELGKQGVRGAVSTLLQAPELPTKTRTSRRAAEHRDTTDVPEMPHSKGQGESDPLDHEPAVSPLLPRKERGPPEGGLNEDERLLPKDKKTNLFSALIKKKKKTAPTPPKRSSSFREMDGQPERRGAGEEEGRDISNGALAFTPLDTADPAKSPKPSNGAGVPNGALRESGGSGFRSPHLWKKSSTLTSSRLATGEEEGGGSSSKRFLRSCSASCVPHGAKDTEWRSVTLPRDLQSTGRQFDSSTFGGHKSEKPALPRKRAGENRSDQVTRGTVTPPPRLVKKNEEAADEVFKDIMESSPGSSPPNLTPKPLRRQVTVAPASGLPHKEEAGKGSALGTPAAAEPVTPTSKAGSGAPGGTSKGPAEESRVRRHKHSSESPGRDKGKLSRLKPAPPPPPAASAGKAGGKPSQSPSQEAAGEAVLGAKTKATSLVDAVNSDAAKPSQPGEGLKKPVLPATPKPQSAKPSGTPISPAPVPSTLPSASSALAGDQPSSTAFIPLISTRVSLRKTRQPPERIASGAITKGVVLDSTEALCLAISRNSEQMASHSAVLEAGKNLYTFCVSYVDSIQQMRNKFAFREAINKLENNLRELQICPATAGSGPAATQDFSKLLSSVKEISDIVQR

[3] = target: T2, MAP kinase-activated protein kinase 2 (Homo sapiens, UniProt P49137); experiment: Inhibition of MAPKAPK2 at 30 uM by microfluidic mobility shift assay; in short: as §1
Target sequence in this assay (P49137 whole entry, looked up): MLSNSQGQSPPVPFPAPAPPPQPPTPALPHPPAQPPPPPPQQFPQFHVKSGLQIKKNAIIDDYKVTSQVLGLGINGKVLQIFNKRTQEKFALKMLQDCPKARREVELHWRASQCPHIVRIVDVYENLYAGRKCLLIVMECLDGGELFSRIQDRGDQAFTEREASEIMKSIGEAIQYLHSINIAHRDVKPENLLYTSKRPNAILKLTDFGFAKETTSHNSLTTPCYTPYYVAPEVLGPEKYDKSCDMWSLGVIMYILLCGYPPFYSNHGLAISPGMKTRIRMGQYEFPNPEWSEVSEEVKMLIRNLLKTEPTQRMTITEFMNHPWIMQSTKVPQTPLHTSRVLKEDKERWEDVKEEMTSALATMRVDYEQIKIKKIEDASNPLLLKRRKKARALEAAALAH

[4] = target: T3, Tyrosine-protein kinase Fyn (Homo sapiens, UniProt P06241); experiment: Inhibition of FYN at 30 uM by microfluidic mobility shift assay; in short: as §1
Target sequence in this assay (P06241 2-537 limits assumed): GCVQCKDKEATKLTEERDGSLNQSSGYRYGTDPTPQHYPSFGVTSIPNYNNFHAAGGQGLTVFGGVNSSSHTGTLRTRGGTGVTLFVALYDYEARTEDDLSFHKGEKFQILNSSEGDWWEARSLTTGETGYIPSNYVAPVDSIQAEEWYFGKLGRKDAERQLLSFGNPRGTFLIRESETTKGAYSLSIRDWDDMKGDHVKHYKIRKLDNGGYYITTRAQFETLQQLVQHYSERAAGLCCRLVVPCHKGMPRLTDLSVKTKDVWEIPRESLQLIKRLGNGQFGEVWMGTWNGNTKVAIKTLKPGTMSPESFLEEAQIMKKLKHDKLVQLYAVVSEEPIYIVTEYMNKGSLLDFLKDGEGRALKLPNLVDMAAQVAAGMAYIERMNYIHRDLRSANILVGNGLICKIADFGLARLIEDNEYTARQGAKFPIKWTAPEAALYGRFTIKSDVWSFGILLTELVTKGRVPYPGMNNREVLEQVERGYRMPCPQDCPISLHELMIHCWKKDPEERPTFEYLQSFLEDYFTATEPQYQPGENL

[5] = target: T4, Protein kinase C zeta type (Homo sapiens) (UniProt Q05513); experiment: Inhibition of PKCz at 30 uM by microfluidic mobility shift assay; in short: as §1
T4 sequence (whole entry): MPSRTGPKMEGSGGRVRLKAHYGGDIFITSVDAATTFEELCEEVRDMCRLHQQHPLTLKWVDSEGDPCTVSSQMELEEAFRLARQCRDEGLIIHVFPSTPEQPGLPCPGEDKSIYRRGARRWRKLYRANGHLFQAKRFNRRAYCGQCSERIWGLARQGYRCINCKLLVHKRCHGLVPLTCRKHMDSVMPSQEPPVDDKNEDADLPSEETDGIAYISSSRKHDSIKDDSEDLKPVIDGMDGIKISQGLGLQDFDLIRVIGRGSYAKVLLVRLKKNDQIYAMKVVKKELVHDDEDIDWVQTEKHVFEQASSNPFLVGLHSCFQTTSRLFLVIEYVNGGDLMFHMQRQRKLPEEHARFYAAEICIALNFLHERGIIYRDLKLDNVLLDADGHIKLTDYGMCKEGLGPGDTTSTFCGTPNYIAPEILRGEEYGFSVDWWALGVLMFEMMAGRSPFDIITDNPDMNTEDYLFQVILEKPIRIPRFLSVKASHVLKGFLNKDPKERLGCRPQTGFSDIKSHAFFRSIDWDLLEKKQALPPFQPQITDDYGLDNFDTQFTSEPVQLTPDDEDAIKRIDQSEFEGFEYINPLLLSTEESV

[6] = target: T5, Serine/threonine-protein kinase Chk1 (Homo sapiens) (UniProt O14757); experiment: Inhibition of CHK1 at 30 uM by microfluidic mobility shift assay; in short: as §1
T5 sequence (whole entry): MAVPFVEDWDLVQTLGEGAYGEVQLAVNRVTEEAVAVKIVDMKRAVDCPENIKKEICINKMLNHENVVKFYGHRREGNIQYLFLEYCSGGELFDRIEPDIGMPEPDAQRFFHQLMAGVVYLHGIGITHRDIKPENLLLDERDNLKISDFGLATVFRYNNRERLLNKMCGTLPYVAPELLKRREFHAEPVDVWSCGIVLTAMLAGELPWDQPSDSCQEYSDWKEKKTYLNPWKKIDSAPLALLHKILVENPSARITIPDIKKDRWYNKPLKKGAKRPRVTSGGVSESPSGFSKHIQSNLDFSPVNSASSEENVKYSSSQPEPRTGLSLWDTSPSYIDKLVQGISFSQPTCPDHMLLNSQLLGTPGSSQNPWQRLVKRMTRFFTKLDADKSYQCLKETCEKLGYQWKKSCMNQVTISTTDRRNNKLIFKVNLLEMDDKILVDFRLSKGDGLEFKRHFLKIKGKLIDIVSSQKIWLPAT

[7] = target: Ribosomal protein S6 kinase alpha-1 (Homo sapiens) (UniProt Q15418); experiment: Inhibition of RSK1 at 30 uM by microfluidic mobility shift assay; in short: as §1
Chain of Ribosomal protein S6 kinase alpha-1 (Homo sapiens) (Q15418 whole entry): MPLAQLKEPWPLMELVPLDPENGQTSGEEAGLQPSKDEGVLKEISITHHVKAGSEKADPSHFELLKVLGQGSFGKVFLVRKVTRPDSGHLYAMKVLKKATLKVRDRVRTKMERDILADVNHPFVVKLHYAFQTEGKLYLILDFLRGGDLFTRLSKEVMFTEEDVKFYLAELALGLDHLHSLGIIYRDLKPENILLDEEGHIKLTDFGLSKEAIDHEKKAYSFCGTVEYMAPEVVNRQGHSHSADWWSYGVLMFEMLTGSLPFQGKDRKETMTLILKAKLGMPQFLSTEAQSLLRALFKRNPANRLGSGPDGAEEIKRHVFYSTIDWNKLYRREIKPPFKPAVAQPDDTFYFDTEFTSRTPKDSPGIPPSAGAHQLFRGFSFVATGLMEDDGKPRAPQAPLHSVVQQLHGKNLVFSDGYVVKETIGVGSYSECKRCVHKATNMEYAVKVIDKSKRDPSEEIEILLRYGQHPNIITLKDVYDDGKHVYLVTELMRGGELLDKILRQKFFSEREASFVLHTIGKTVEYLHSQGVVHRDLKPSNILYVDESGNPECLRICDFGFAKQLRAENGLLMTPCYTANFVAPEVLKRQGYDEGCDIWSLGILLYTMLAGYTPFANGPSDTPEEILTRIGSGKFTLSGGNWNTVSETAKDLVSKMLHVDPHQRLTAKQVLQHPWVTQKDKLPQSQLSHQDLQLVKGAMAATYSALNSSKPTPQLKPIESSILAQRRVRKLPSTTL

[8] = target: Mitogen-activated protein kinase 3 (Homo sapiens) (UniProt P27361); experiment: Inhibition of ERK1 at 30 uM by microfluidic mobility shift assay; in short: as §1
Chain of Mitogen-activated protein kinase 3 (Homo sapiens) (P27361 whole entry): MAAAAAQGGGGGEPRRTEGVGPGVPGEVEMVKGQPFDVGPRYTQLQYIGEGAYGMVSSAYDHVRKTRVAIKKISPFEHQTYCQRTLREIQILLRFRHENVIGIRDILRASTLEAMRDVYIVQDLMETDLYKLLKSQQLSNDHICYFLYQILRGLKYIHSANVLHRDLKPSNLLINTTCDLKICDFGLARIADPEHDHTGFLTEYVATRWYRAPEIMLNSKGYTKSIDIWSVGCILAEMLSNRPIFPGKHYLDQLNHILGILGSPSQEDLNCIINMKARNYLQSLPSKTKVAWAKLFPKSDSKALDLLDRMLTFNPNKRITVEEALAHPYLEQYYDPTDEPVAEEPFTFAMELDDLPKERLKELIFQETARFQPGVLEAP

[9] = Aqueous solubility of the compound by HPLC analysis; assay type: physicochemical; details: water
In short: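 Solubility determined by HPLC measurement of the concentration in saturated aqueous solutions of the compounds.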

[10] = target: RAC-beta serine/threonine-protein kinase (Homo sapiens) (UniProt P31751); experiment: Inhibition of AKT2 at 30 uM by microfluidic mobility shift assay; in short: as §1
Chain of RAC-beta serine/threonine-protein kinase (Homo sapiens) (P31751 whole entry): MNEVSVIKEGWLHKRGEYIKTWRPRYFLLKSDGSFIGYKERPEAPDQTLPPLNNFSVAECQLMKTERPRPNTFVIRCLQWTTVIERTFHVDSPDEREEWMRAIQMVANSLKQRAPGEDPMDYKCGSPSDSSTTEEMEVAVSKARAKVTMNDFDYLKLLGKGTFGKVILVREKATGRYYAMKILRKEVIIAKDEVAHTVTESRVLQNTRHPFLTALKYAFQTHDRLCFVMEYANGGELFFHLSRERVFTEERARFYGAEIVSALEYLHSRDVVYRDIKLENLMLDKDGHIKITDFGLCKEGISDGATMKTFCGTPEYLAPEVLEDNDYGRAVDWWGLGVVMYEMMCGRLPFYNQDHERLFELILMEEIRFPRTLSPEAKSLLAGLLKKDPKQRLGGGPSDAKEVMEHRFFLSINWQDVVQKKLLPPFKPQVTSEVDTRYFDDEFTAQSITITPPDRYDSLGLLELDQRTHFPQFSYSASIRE

MCF7 = experiment: Growth inhibition of human MCF7 cells; assay type: functional
Aurora kinase A = Aurora kinase A (Homo sapiens, UniProt O14965); experiment: Inhibition of AurA by microfluidic mobility shift assay
Chain of Aurora kinase A (O14965 whole entry): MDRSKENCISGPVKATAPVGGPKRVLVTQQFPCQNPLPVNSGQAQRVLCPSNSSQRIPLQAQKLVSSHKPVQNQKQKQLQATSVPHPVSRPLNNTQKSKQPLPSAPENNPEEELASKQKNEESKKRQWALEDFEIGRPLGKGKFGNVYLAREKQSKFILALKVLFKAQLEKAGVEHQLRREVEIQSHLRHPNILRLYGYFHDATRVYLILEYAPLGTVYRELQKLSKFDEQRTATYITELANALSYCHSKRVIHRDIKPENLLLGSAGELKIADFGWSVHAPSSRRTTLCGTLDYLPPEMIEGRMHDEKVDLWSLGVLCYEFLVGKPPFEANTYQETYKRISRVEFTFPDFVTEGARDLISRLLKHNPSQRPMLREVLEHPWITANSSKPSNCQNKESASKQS
In short: (§2)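 IC50 determined in the mobility shift format: a fluorescently tagged peptide substrate appropriate to each kinase, ATP at its apparent Km for each protein, and electrophoretic separation of phospho and unphosphorylated peptide. Percent conversion is the ratio of the phosphopeptide peak area to the total peak area. Controls were no inhibitor and no ATP.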

[11] = target: Casein kinase I isoform delta (Homo sapiens, UniProt P48730); experiment: Inhibition of CK1delta by microfluidic mobility shift assay; in short: as §2
[12] = target: T2, MAP kinase-activated protein kinase 2; experiment: Inhibition of MAPKAPK2 by microfluidic mobility shift assay; in short: as §2
Target sequence in this assay (P49137 whole entry): as the sequence (P49137 whole entry, looked up) above

[13] = target: Serine/threonine-protein kinase Chk1 (Homo sapiens, UniProt O14757); experiment: Inhibition of CHK1 by microfluidic mobility shift assay; in short: as §2
[14] = target: T1, Tyrosine-protein kinase ABL1; experiment: Inhibition of ABL by microfluidic mobility shift assay; in short: as §2
[15] = target: Tyrosine-protein kinase Lck (Homo sapiens, UniProt P06239); experiment: Inhibition of LCK by microfluidic mobility shift assay; in short: as §2
Chain of Tyrosine-protein kinase Lck (P06239 whole entry): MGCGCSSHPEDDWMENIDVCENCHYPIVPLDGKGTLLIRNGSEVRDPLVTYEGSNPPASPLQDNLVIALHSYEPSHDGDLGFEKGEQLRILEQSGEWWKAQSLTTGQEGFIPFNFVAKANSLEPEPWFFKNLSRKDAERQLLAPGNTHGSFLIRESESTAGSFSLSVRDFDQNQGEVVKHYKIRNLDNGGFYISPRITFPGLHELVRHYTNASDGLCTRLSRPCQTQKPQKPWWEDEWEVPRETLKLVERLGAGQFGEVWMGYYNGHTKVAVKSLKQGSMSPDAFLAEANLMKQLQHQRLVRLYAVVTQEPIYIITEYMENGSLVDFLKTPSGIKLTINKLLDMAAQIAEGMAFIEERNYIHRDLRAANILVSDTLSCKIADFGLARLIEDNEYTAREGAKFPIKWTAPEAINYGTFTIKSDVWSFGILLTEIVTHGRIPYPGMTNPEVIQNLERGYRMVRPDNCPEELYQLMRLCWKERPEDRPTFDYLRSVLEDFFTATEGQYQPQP

[16] = target: Proto-oncogene tyrosine-protein kinase Src (Homo sapiens, UniProt P12931); experiment: Inhibition of SRC by microfluidic mobility shift assay; in short: as §2
[17] = target: T3, Tyrosine-protein kinase Fyn; experiment: Inhibition of FYN by microfluidic mobility shift assay; in short: as §2
[18] = target: Tyrosine-protein kinase Lyn (Homo sapiens, UniProt P07948); experiment: Inhibition of LYN by microfluidic mobility shift assay; in short: as §2
[19] = Inhibition of PKA by microfluidic mobility shift assay; in short: as §2
[20] = target: Serine/threonine-protein kinase Chk2 (Homo sapiens, UniProt O96017); experiment: Inhibition of CHK2 by microfluidic mobility shift assay; in short: as §2

Chain of Mitogen-activated protein kinase 14 (Q16539 whole entry): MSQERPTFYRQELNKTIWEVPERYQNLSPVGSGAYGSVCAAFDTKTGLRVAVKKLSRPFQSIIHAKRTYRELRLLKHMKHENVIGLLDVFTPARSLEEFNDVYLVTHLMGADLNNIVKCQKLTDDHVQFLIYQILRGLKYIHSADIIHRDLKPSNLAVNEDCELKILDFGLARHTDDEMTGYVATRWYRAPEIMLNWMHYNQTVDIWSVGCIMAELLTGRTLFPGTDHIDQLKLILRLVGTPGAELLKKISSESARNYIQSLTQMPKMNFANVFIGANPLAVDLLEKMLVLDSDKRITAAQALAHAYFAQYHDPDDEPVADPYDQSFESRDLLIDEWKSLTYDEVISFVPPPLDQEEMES

Row | inhibition [1] [%] | inhibition [2] [%] | inhibition [3] [%] | inhibition [4] [%] | inhibition [5] [%] | inhibition [6] [%] | inhibition [7] [%] | inhibition [8] [%] | solubility [9] [µg/mL] | inhibition [10] [%] | Compound | further results
1 | 1 | 18 | -1 | 53 | 43 | 11 | 46 | 6 | 794 (≈ 3430 µM) | 11 | Cc1cc2[nH]nc(N)c2c(N2CCCCC2)n1 | –
2 | 32 | 95 | 4 | 96 | 3 | 7 | 6 | 4 | – | 8 | Nc1c2c(=O)[nH]c(-c3ccccn3)cc2nn1-c1ccccc1 | GI50 (MCF7): 210 nM
3 | 6 | 0 | 29 | -8 | 0 | -8 | 2 | -2 | 1220 (≈ 6830 µM) | 4 | Cc1cc2c(c(N)nn2C)c(=O)[nH]1 | –
4 | 5 | 10 | 9 | 21 | 28 | 4 | 4 | 3 | 79 (≈ 280 µM) | 40 | CC(=O)Nc1nn(C)c2cc(-c3ccccc3)[nH]c(=O)c12 | –
5 | -1 | 11 | 11 | 7 | 14 | 2 | -5 | 10 | 469 (≈ 1770 µM) | 3 | COC(=O)CCc1c(C)[nH]c(=O)c2c(N)nn(C)c12 | –
6 | 3 | 80 | 45 | 65 | 7 | 67 | 14 | 13 | 55 (≈ 163 µM) | -1 | CN1CCN(c2ccc(-c3cc4c(c(N)nn4C)c(=O)[nH]3)cc2)CC1 | IC50 (Aurora kinase A): 33 µM; IC50 [11]: 39 µM; IC50 [12]: 35 µM; IC50 [13]: 24 µM; IC50 [14]: 7.8 µM; IC50 [15]: 18 µM; IC50 [16]: 7.7 µM; IC50 [17]: 17 µM; IC50 [18]: 14 µM; IC50 [19]: 5.2 µM; IC50 [20]: 34 µM
7 | -7 | 12 | 30 | 2 | 10 | 7 | 6 | 4 | 1640 (≈ 9960 µM) | 8 | Cc1cc2[nH]nc(N)c2c(=O)[nH]1 | –
8 | 7 | 15 | 0 | 7 | 19 | 5 | – | 4 | < 1 | 11 | Cc1cc2c(c(NC(=O)Nc3ccccc3)nn2C)c(=O)[nH]1 | –
9 | 7 | 26 | 37 | 26 | 6 | 25 | 8 | 19 | 76 (≈ 316 µM) | 4 | Cn1nc(N)c2c(=O)[nH]c(-c3ccccc3)cc21 | –
10 | 17 | 40 | 41 | 54 | 3 | 29 | 24 | 11 | – | 8 | Nc1n[nH]c2cc(-c3ccccn3)[nH]c(=O)c12 | –
